Experiments:
Escherichia coli = experiment: Inhibition of Escherichia coli FabB at 200 uM by radiochemical assay
Method in brief: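 Radiochemical condensing-enzyme assay with FabB, run per an earlier method except that lauryl-ACP replaced myristoyl-ACP. The lauryl-ACP was made with Vibrio harveyi acyl-ACP synthetase. Compounds were tested at a single final concentration of 200 μM, and inhibition is given as percent.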

[1] = Inhibition of Escherichia coli FabB by radiochemical assay
Method in brief: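 Radiochemical condensing-enzyme assay with E. coli FabB, run as described earlier except that myristoyl-ACP was replaced by lauryl-ACP. The lauryl-ACP was made with Vibrio harveyi acyl-ACP synthetase. Compounds were first screened at a single final concentration of 200 μM, and selected compounds then went to dose-response testing to derive IC50.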

[2] = Inhibition of Staphylococcus aureus FabF by radiochemical assay

| SMILES | inhibition (Escherichia coli) | IC50 [1] | IC50 [2] |
| --- | --- | --- | --- |
| O=c1oc2ccc(Cl)cc2n1CN1CCCC2(CCOCC2)C1 | 37.7% | 335 µM | – |
| CN(Cc1cccc(O)c1)Cn1c(=O)oc2ccc(Cl)cc21 | 41.4% | – | – |
| O=c1oc2ccc(Cl)cc2n1CN1CCCC1c1cccc(Br)c1 (racemic) | 55.4% | 260 µM | – |
| CN(CC1CCCC1)Cn1c(=O)oc2ccc(Cl)cc21 | 17.7% | – | – |
| CC(CN(C)Cn1c(=O)oc2cc(Cl)ccc21)N1CCOCC1 (racemic) | 24.3% | – | – |
| O=c1oc2ccc(Cl)cc2n1CN1CCC1c1ccccc1 (racemic) | 31.9% | – | – |
| COc1cccc(CN(Cn2c(=O)oc3cc(Cl)ccc32)C2CC2)c1 | 28.3% | – | – |
| O=c1oc2ccccc2n1CN(Cc1ccsc1)C1CC1 | 37.8% | – | – |
| O=c1oc2cc(Br)ccc2n1CN1CCC2(CC1)OCCO2 | 32.7% | 600 µM | – |
| O=c1oc2ccc(Cl)cc2n1CN(CC1CCOC1)C1CC1 (racemic) | 36.7% | 350 µM | – |
| CN(CC1CCOCC1)Cn1c(=O)oc2cc(Cl)ccc21 | 31.7% | – | – |
| O=c1oc2cc(Cl)ccc2n1CN1CCCCC1c1ccccc1 (racemic) | 38% | – | – |
| O=c1oc2cc(Cl)ccc2n1CN(Cc1ccc(F)cc1)C1CC1 | 32.1% | – | – |
| O=c1sc2ccc(Cl)cc2n1CN1CCCC1c1cccc(Br)c1 (racemic) | 36.1% | 303 µM | – |
| CN(CCN1CCCC1)Cn1c(=O)oc2cc(Cl)ccc21 | 26.4% | – | – |
| CN(Cc1ccsc1)Cn1c(=O)oc2ccccc21 | 30% | – | – |
| O=c1oc2cc(Cl)ccc2n1CN(Cc1ccccn1)C1CC1 | 30% | – | – |
| CN(Cc1ccccc1)Cn1c(=O)oc2ccccc21 | 33.5% | 235 µM | 387 µM |
| O=c1oc2cc(Cl)ccc2n1CN(Cc1cccnc1)C1CC1 | 23.6% | – | – |
| COc1cccc(C2CCCN2Cn2c(=O)oc3cc(Cl)ccc32)c1 (racemic) | 36.4% | – | – |
| Cc1ccc2oc(=O)n(CN(CC3CCOC3)C3CC3)c2c1 (racemic) | 40.1% | – | – |
| O=c1oc2cc(Cl)ccc2n1CN1CCCC2(CCOCC2)C1 | 38.8% | – | – |
| O=c1oc2cc(Br)ccc2n1CN(CC1CCCC1)C1CC1 | 17.7% | – | – |
| CN1CCC(CN(C)Cn2c(=O)oc3cc(Cl)ccc32)C1 (racemic) | 23.8% | – | – |
| N#Cc1ccc2oc(=O)n(CN3CCCC3c3cccc(Br)c3)c2c1 (racemic) | 42.1% | 253 µM | – |
| O=c1oc2ccccc2n1CN(Cc1ccc(F)cc1)C1CC1 | 5% | – | – |
| O=c1oc2cc(Cl)ccc2n1CN(CC1CCOC1)C1CC1 (racemic) | 24.1% | 800 µM | – |
| O=c1oc2ccccc2n1CN1CCCC1 | 24% | – | – |
| COc1cccc(C2CCCN2Cn2c(=O)oc3ccc(Cl)cc32)c1 (racemic) | 37.1% | 305 µM | – |
| O=c1oc2ccc(Cl)cc2n1CN1CCCCC1c1ccccc1 (racemic) | 30.4% | 415 µM | – |
